Assay [1] deals with T1, Muscarinic acetylcholine receptor M1 (Homo sapiens) (UniProt P11229).
T1 sequence (whole entry): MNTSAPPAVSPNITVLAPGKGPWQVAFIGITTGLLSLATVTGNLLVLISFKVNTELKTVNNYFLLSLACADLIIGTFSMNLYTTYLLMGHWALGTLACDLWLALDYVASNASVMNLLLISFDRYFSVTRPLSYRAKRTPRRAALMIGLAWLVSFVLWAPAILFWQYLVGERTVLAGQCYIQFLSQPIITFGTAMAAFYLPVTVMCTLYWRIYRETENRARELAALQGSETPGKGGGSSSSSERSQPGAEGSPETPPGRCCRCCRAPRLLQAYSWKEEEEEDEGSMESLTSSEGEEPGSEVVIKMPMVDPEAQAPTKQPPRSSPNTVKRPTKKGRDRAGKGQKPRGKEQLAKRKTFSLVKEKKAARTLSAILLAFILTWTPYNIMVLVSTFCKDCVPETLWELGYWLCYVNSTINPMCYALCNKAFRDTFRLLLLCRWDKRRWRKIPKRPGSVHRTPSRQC
Briefly: Allosteric agonist activity at human muscarinic M1 receptor expressed in CHO Flp-In cells assessed as intrinsic activity measured as IP1 accumulation after 1 hr by HTRF method. The class given is functional, cell-based. In a few lines: (§1)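 Suspended Flp-In CHO cells stably expressing hM1, stimulated at 10⁶ cells/ml in HEPES buffer with 50 mM LiCl, pH 7.4, using increasing ACh with or without increasing modulator, 1 h at 37 °C, 5% CO2. IP1 read by HTRF (665/590 nm ratio). Curves fitted globally to the operational model of allosterism, with KB fixed from binding. Mean ± SEM, ≥3 experiments in duplicate.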
(In TR-FRET formats the signal depends on donor and acceptor labels being close together.)

Assay [2] has as its target T2, Muscarinic acetylcholine receptor M5 (Homo sapiens) (UniProt P08912).
T2 sequence (whole entry): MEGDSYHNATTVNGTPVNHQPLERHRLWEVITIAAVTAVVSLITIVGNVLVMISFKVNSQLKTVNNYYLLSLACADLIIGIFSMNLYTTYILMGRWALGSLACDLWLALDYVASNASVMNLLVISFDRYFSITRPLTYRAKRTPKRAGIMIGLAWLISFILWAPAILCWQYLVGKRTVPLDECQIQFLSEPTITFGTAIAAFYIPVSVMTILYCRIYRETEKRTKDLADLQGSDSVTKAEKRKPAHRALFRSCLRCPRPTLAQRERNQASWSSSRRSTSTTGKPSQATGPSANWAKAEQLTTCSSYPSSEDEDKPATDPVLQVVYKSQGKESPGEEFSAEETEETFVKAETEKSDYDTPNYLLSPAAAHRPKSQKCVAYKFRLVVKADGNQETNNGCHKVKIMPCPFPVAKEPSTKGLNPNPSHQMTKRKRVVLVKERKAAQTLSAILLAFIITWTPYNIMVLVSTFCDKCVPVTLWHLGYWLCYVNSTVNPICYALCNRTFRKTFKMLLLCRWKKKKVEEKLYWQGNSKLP
The experiment in a line: Displacement of [3H]NMS from human muscarinic M5 receptor expressed in CHO Flp-In cells up to 10 uM after 1 hr by microbeta liquid scintillation counting-based radioligand binding assay. Format: cell-based. In a few lines: (§2)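 Whole Flp-In CHO cells expressing hM2, hM3, hM4 or hM5 were incubated with [3H]NMS, ACh and modulator up to 10 μM in HEPES-buffered saline pH 7.4, 1 h at 37 °C. Bound radioactivity was counted by scintillation after two ice-cold saline washes.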
A general note: Loss of bound radioactivity is the signal in a displacement assay; it reports binding, not function.

For assay [3], the target named is T3, Muscarinic acetylcholine receptor M2 (Homo sapiens) (UniProt P08172).
T3 sequence (whole entry): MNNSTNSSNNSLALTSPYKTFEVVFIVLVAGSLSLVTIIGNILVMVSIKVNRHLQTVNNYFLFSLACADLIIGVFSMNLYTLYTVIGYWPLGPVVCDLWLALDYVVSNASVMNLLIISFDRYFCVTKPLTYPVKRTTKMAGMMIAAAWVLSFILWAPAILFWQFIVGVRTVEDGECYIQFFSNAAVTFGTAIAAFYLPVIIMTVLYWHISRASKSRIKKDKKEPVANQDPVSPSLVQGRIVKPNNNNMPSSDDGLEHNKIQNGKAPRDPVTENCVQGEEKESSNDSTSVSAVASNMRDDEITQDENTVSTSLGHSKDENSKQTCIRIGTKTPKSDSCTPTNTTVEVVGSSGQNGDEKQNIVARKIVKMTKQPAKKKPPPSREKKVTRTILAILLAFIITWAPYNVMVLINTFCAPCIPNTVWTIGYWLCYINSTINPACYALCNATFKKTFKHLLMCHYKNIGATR
The experiment in a line: Displacement of [3H]NMS from human muscarinic M2 receptor expressed in CHO Flp-In cells up to 10 uM after 1 hr by microbeta liquid scintillation counting-based radioligand binding assay. The class given is cell-based. In a few lines:
as §2

In assay [4] the target is T4, Muscarinic acetylcholine receptor M4 (Homo sapiens) (UniProt P08173).
T4 sequence (whole entry): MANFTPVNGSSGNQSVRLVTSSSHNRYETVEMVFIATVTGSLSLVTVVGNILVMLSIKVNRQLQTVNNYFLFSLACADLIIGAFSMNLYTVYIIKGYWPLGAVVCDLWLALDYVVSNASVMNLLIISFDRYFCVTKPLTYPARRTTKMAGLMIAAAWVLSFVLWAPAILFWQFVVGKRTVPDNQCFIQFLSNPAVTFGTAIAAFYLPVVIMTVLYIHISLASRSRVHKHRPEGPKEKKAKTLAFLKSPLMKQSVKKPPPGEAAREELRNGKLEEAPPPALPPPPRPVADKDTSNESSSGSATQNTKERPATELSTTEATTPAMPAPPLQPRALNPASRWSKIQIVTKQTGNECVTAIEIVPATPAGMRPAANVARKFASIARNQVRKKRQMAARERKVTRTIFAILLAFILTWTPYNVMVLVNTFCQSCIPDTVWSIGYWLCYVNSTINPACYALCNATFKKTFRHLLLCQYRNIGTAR
Briefly: Displacement of [3H]NMS from human muscarinic M4 receptor expressed in CHO Flp-In cells up to 10 uM after 1 hr by microbeta liquid scintillation counting-based radioligand binding assay. Format: cell-based. In a few lines: as §2

The target in assay [5] is T1, Muscarinic acetylcholine receptor M1 (Homo sapiens). The experiment in a line: Positive allosteric modulation of human muscarinic M1 receptor expressed in CHO Flp-In cells assessed as functional cooperativity with acetylcholine measured as IP1 accumulation after 1 hr by HTRF method. The class given is cell-based. Put shortly: as §1
Assay [6] addresses Muscarinic acetylcholine receptor M3 (Homo sapiens) (UniProt P20309). Briefly: Displacement of [3H]NMS from human muscarinic M3 receptor expressed in CHO Flp-In cells up to 10 uM after 1 hr by microbeta liquid scintillation counting-based radioligand binding assay. Format: cell-based. Put shortly:
as §2

The target in assay [7] is T1, Muscarinic acetylcholine receptor M1 (Homo sapiens). Briefly: Displacement of [3H]NMS from human muscarinic M1 receptor expressed in CHO Flp-In cells after 1 hr by microbeta liquid scintillation counting-based radioligand binding assay. The class given is cell-based. Put shortly: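 Intact adherent Flp-In CHO cells expressing hM1 (10⁴ cells/well), incubated with 0.2 nM [3H]NMS, varying ACh and modulator in HEPES-buffered saline pH 7.4 for 1 h at 37 °C. Washed with ice-cold 0.9% NaCl, then scintillation counted. Fitted to an allosteric ternary complex model with [3H]NMS KA 0.2 nM. Mean ± SEM, ≥3 experiments in duplicate.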

Active and inactive are the calls of the source. The rule behind the calls is not given here.

The pKb is the Kb on a negative log10 scale, so that one unit is a factor of ten.

Sequence of Muscarinic acetylcholine receptor M3 (Homo sapiens) (P20309 whole entry, looked up): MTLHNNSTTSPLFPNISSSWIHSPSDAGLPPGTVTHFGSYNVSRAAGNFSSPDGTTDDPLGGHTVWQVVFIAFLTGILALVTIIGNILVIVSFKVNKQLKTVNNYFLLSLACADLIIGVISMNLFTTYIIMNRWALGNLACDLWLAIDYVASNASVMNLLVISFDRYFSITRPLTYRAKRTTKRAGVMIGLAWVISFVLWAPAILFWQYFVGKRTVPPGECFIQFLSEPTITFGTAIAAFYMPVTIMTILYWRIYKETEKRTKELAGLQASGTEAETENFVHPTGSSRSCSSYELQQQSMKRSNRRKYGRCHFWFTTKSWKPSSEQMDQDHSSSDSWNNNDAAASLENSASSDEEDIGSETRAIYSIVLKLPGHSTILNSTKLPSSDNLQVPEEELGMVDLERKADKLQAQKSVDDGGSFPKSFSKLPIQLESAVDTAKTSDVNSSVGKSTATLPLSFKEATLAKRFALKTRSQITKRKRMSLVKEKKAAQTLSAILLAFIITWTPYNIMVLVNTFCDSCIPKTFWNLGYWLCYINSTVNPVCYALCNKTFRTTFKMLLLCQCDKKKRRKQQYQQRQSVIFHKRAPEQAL

Take `COc1ccc(Cn2cc(C(=O)O)c(=O)c3ccccc32)cc1`: the Intrinsic activity in assay [1] came out at 0.22. Further, the log(IA) in assay [1] was -0.6. Also, the outcome in assay [2], in assay [3], in assay [4] and in assay [6] was inactive. Besides, in assay [5], the log(activity) stood at 1.84.

As for `Cn1cc(-c2ccc(COc3ccccc3-c3ccn([C@H]4CCCC[C@@H]4O)c(=O)c3)cc2)cn1` (racemic), in assay [1], the Intrinsic activity turned out to be 0.21. Moreover, the log(IA) in assay [1] is -0.68. Moreover, the outcome in assay [2], in assay [3], in assay [4] and in assay [6] was inactive. The compound also gave a Kb in assay [7] of 43 µM. Moreover, in assay [7], the pKb was found to be 4.37. For the same compound, the log(activity) in assay [5] came out at 2.3.
